Laboratory results published in ChEMBL document CHEMBL2169846, “Design and synthesis of Pictet-Spengler condensation products that exhibit oncogenic-RAS synthetic lethality and induce non-apoptotic cell death” (Bioorg Med Chem Lett, 2012).
The source made the active and inactive calls. The calls are words filed in the database; no cut-off is given here.

Assays:
[1] = system: BJeLR; test: Cytotoxicity against human BJeLR cells expressing RAS G12V mutant at 10 uM at 12 hrs by trypan blue staining; format: functional, cell-based
[2] = system: BJeLR; test: Cytotoxicity against human BJeLR cells expressing RAS G12V mutant at 10 uM at 24 hrs by trypan blue staining; format: functional, cell-based
[3] = system: BJeH; test: Cytotoxicity against human BJeH cells expressing wild type RAS at 10 uM after 24 hrs by trypan blue staining; format: functional, cell-based
[4] = system: BJeLR; test: Induction of reactive oxygen species production in human BJeLR cells expressing RAS G12V mutant after 6 hrs by DCF-based flow cytometric analysis; format: functional, cell-based
[5] = system: BJeH; test: Induction of reactive oxygen species production in human BJeH cells expressing wild type RAS after 6 hrs by DCF-based flow cytometric analysis; format: functional, cell-based
[6] = Cytotoxicity against human HT1299 cells after 48 hrs by alamar blue assay; format: functional; conditions: HT1299, 48 h, read-out: LC50 (the source's name)
[7] = system: E3 ubiquitin-protein ligase Mdm2 (Homo sapiens), Q00987 [C464A]; test: Inhibition of Mdm2 C464A mutant at 20 ug/mL after 2 hrs by cell-based luciferase assay
Sequence of E3 ubiquitin-protein ligase Mdm2 (Homo sapiens), Q00987 [C464A] (Q00987 whole entry C464A): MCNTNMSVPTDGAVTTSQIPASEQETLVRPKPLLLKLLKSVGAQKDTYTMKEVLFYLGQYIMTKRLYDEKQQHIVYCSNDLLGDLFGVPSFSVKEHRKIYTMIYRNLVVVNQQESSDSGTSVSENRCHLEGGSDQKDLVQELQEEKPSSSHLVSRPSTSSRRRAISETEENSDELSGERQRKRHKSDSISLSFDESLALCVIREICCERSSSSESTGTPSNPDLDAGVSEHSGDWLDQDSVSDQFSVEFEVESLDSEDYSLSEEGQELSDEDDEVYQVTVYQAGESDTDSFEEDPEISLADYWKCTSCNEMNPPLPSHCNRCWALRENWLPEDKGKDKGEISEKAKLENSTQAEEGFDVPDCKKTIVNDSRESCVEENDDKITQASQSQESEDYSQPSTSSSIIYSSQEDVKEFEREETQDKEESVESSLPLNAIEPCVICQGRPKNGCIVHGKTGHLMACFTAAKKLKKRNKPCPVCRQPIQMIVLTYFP

[8] = system: RKO; test: Cytotoxicity against human RKO cells after 48 hrs by alamar blue assay; format: functional; conditions: read-out: LC50 (the source's name)
[9] = Cytotoxicity against human BJeLR cells expressing RAS G12V mutant after 48 hrs by alamar blue assay; format: functional, cell-based; conditions: read-out: LC50 (the source's name)
[10] = system: MCF7; test: Cytotoxicity against human MCF7 cells after 48 hrs by alamar blue assay; format: functional; conditions: MCF7, 48 h, read-out: LC50 (the source's name)
[11] = target: E3 ubiquitin-protein ligase Mdm2 (Homo sapiens) (UniProt Q00987); test: Inhibition of wild type Mdm2 at 20 ug/mL after 2 hrs by cell-based luciferase assay
Sequence of E3 ubiquitin-protein ligase Mdm2 (Homo sapiens) (Q00987 whole entry, looked up): as the sequence (Q00987 whole entry C464A) above, with A464C counted along it

[12] = system: U2OS; test: Cytotoxicity against human U2OS cells after 48 hrs by alamar blue assay; format: functional; conditions: read-out: LC50 (the source's name)
[13] = Cytotoxicity against human BJeH cells expressing wild type RAS after 48 hrs by alamar blue assay; format: functional, cell-based; conditions: read-out: LC50 (the source's name)
[14] = system: BJeLR; test: Cytotoxicity against human BJeLR cells expressing RAS G12V mutant at 0.57 uM at 12 hrs by trypan blue staining; format: functional, cell-based
Outline: (§1)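 Time-course in BJ-TERT/LT/ST/RAS^V12 cells exposed for the designated times to erastin (10 µM), test compound (30 µM) or RSL3 (0.57 µM) to follow onset of death. Data representative of duplicate experiments.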

[15] = system: BJeH; test: Cytotoxicity against human BJeH cells expressing wild type RAS at 568 nM after 24 hrs by trypan blue staining; format: functional, cell-based
[16] = system: BJeLR; test: Cytotoxicity against human BJeLR cells expressing RAS G12V mutant at 0.57 uM at 24 hrs by trypan blue staining; format: functional, cell-based; outline: as §1
[17] = Cytotoxicity against human BJeH cells expressing wild type RAS; format: functional; conditions: read-out: LC50 (the source's name)
[18] = Growth inhibition of human BJeH cells expressing wild type RAS relative to control; format: functional
Outline: (§2)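 Four cell lines treated for 48 h in a two-fold, 7-point dilution series. Viability by Alamar blue reading. LC50 and maximum growth-inhibitory efficacy were tabulated as ± SEM of triplicates.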

[19] = Cytotoxicity against human DRD cells expressing RAS G12V mutant; format: functional; conditions: read-out: LC50 (the source's name)
[20] = Growth inhibition of human BJeH-LT cells expressing wild type RAS relative to control; format: functional; outline: as §2
[21] = system: HT-1080; test: Cytotoxicity against human HT1080 after 48 hrs by alamar blue assay in presence of z-VAD-fmk; format: functional, cell-based
Outline: (§3)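 HT1080 cells given the test compound together with a rescue agent: deferoxamine 152 µM, α-tocopherol 100 µM, z-VAD-fmk 45 µM or Boc-D-fmk 50 µM. Viability read out afterwards.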

[22] = Cytotoxicity against human BJeLR cells expressing RAS G12V mutant; format: functional; conditions: read-out: LC50 (the source's name)
[23] = Stability of the compound assessed as GSH adduct formation after 24 hrs by mass spectroscopy; format: physicochemical
[24] = system: BJeLR; test: Cytotoxicity against human BJeLR cells expressing RAS G12V mutant at high concentration after 28 hrs by alamar blue assay; format: functional, cell-based
Outline: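 BJ-TERT/LT/ST/RAS^V12 cells treated for 28 h across a two-fold, 14-point dilution series. Viability was read by Alamar blue, and caspase 3/7 activation was detected by Apo-ONE in the same cells.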

[25] = system: BJeLR; test: Induction of apoptosis in human BJeLR cells expressing RAS G12V mutant assessed as caspase 3 activation after 28 hrs by Apo-One assay; format: functional, cell-based
Outline: (§4)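 BJ-TERT and BJ-TERT/LT/ST/RAS(V12) cells given compound as a two-fold, 14-point dilution series for 28 h. Alamar blue then added for viability, and caspase 3/7 activation detected by Apo-ONE in the same wells.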

[26] = system: BJeLR; test: Induction of apoptosis in human BJeLR cells expressing RAS G12V mutant assessed as caspase 7 activation after 28 hrs by Apo-One assay; format: functional, cell-based; outline: as §4
[27] = Selectivity ratio of LC50 for human BJeH cells to LC50 for human DRD cells; format: functional
Outline: (§5)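 LC50 of BJ-TERT divided by LC50 of the RAS(V12)-transformed line or of DRD cells.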

[28] = system: BJeLR; test: Cytotoxicity against human BJeLR cells expressing RAS G12V mutant at 30 uM at 12 hrs by trypan blue staining; format: functional, cell-based; outline: as §1
[29] = system: HT-1080; test: Cytotoxicity against human HT1080 after 48 hrs by alamar blue assay in presence of deferoxamine; format: functional, cell-based; outline: as §3
[30] = Stability of the compound in phosphate buffered saline after 24 hrs by mass spectroscopy; format: physicochemical; conditions: buffer
[31] = system: BJeH; test: Induction of reactive oxygen species production in human BJeH cells expressing wild type RAS after 18 hrs by DCF-based flow cytometric analysis; format: functional, cell-based
[32] = Ratio of MEL24 LC50 to compound LC50 for human BJeLR cells expressing RAS G12V mutant; format: functional
[33] = system: BJeH; test: Induction of apoptosis in human BJeH cells expressing wild type RAS assessed as caspase 3 activation after 28 hrs by Apo-One assay; format: functional, cell-based; outline: as §4
[34] = system: BJeLR; test: Induction of reactive oxygen species production in human BJeLR cells expressing RAS G12V mutant after 18 hrs by DCF-based flow cytometric analysis; format: functional, cell-based
[35] = system: MCF7; test: Cytotoxicity against human MCF7 cells at 20 ug/mL after 48 hrs by alamar blue assay; format: functional, cell-based
Outline: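 Each cell line exposed for 48 h to a 2-fold, 12-point dilution series beginning at 20 µg/mL. Viability by Alamar blue; LC50 derived from the curves.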

[36] = system: HT-1080; test: Cytotoxicity against human HT1080 after 48 hrs by alamar blue assay in presence of Boc-D-fmk; format: functional, cell-based; outline: as §3
[37] = system: BJeLR; test: Cytotoxicity against human BJeLR cells expressing RAS G12V mutant at 30 uM at 24 hrs by trypan blue staining; format: functional, cell-based; outline: as §1
[38] = Growth inhibition of human DRD cells expressing RAS G12V mutant relative to control; format: functional; outline: as §2
[39] = system: BJeH; test: Induction of apoptosis in human BJeH cells expressing wild type RAS assessed as caspase 7 activation after 28 hrs by Apo-One assay; format: functional, cell-based; outline: as §4
[40] = system: HT-1080; test: Cytotoxicity against human HT1080 after 48 hrs by alamar blue assay in presence of alpha-tocopherol; format: functional, cell-based; outline: as §3
[41] = Cytotoxicity against human BJeH-LT cells expressing wild type RAS; format: functional; conditions: read-out: LC50 (the source's name)
[42] = Selectivity ratio of LC50 for human BJeH cells to LC50 for human BJeLR cells expressing RAS G12V mutant; format: functional; outline: as §5
[43] = Growth inhibition of human BJeLR cells expressing RAS G12V mutant relative to control; format: functional; outline: as §2
[44] = system: BJeH; test: Cytotoxicity against human BJeH cells expressing wild type RAS at 30 uM after 24 hrs by trypan blue staining; format: functional, cell-based
[45] = system: U2OS; test: Cytotoxicity against human U2OS cells at 20 ug/mL after 48 hrs by alamar blue assay; format: functional, cell-based
[46] = system: HT-1080; test: Cytotoxicity against human HT1080 cells after 48 hrs by alamar blue assay; format: functional; conditions: HT-1080, 48 h, read-out: LC50 (the source's name)
[47] = system: BJeH; test: Cytotoxicity against human BJeH cells expressing wild type RAS at 20 ug/mL after 48 hrs by alamar blue assay; format: functional, cell-based

## CCOc1ccccc1-n1c(C(C)N2CCN(C(=O)COc3ccc(Cl)cc3)CC2)nc2ccccc2c1=O (configuration not stated)
[1]
  Activity: Active
[2]
  Activity: Active
[3]
  Activity: inactive
[4]
  Activity: Active
[5]
  Activity: Active

## COC(OC)C1c2[nH]c3ccccc3c2CCN1C(=O)OCc1ccccc1 (configuration not stated)
[6]
  CC50: 52.6 µM
[7]
  inhibition: inactive
[8]
  CC50: 22.3 µM
[9]
  CC50: 10.2 µM
[10]
  CC50: 6.5 µM
[11]
  inhibition: inactive
[12]
  CC50: 10.2 µM
[13]
  CC50: 52.6 µM

## COC(=O)c1ccc(C2c3[nH]c4ccccc4c3CC(C(=O)OC)N2C(=O)CCl)cc1 (configuration not stated)
[14]
  Activity: Active
[15]
  Activity: inactive
[4]
  Activity: Active
[16]
  Activity: Active
[5]
  Activity: Active

## CCOC(=O)C1c2c(c3ccccc3n2C)CCN1C(=O)OC (configuration not stated)
[17]
  CC50: 179 µM
[18]
  growth inhibition (GI): 22.1%
[19]
  CC50: 102 µM
[20]
  growth inhibition (GI): 8.5%
[6]
  CC50: 30 µM
[21]
  Activity: Active
[22]
  CC50: 20.3 µM
[23]
  Stability: Stable
[24]
  Activity: Active
[25]
  Activity: inactive
[7]
  inhibition: inactive
[8]
  CC50: 31.6 µM
[26]
  Activity: inactive
[9]
  CC50: 6.3 µM
[27]
  Ratio: 3
[28]
  Activity: Active
[29]
  Activity: inactive
[30]
  Stability: Stable
[31]
  Activity: Active
[32]
  Ratio: 4
[33]
  Activity: inactive
[34]
  Activity: Active
[35]
  Activity: inactive
[36]
  Activity: Active
[37]
  Activity: Active
[38]
  growth inhibition (GI): 67%
[39]
  Activity: inactive
[40]
  Activity: inactive
[11]
  inhibition: inactive
[41]
  CC50: 266 µM
[42]
  Ratio: 10
[43]
  growth inhibition (GI): 98.7%
[13]
  CC50: 63.2 µM
[44]
  Activity: inactive

## CN1C(=O)C(C2NC=Cc3c2[nH]c2ccccc32)C(=O)N(C)C1=O (configuration not stated)
[6]
  CC50: 61.7 µM
[7]
  inhibition: inactive
[8]
  CC50: 25 µM
[9]
  CC50: 12.9 µM
[32]
  Ratio: 2
[10]
  CC50: 61.7 µM
[45]
  Activity: inactive
[46]
  CC50: 16 µM
[11]
  inhibition: inactive
[47]
  Activity: inactive
